The source of these data is ChEMBL document CHEMBL1126709, “Structure-activity relationship studies at the benzodiazepine receptor (BZR): a comparison of the substitutent effects of pyrazoloquinolinone analogs” (J Med Chem, 1993).

The target of assay [1] is GABA-A receptor; anion channel. The assay is described as follows: Specific binding of [3H]Ro-151788 to GABA-A Benzodiazepine receptor in rat cortex. The gist of the method: (§1)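 Rat brain (Sprague-Dawley) cortex homogenized in 50 mM Tris-citrate pH 7.4, centrifuged at 20000g, washed five times and stored at -80 °C. About 0.12 mg protein was incubated with [3H]Ro15-1788 (1 nM final) for 1 h at 0–4 °C. Nonspecific binding was defined with 10 μM Ro14-7437. Bound label was separated by filtration and counted by scintillation. IC50 was taken from 10-concentration curves run in triplicate.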

Assay [2] deals with GABA-A receptor; anion channel (Rattus norvegicus) (UniProt O09028+P15431+P18506+P18508+P19969+P20236+P23574+P23576+P28471+P28473+P30191+P62813+P63079+P63138+Q91ZM7+Q9ES14). Put plainly: Relative binding to GABA-A receptor in the presence and absence of GABA. It is filed as protein-complex assay. A digest of the protocol: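 GABA shift ratio is IC50 without GABA divided by IC50 with GABA. Both were measured as [3H]Ro15-1788 (1 nM) displacement in washed rat cortical membranes, 1 h at 0–4 °C, with filtration and scintillation counting. The GABA arm also contained NaCl (400 mM) and GABA (200 mM, as printed). Curves used 10 concentrations in triplicate.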

The target of assay [3] is GABA-A receptor; anion channel. Put plainly: Partial agonistic activity against specific binding of [3H]-Ro-15-1788 to GABA-A Benzodiazepine receptor in rat cortex. A digest of the protocol: as §1

As a reminder, the IC50 is the point on the concentration scale where inhibition reaches its midpoint. Read a high IC50 as lower potency. In turn, `COc1cccc(-n2[nH]c3c(cnc4ccccc43)c2=O)c1` displayed an IC50 in assay [1] of 0.58 nM. In assay [2], the Ratio is 1.1.

Molecule `O=c1c2cnc3ccc(Cl)cc3c2[nH]n1-c1ccc(Cl)cc1` came in with an IC50 in assay [1] of 4 nM. The Ratio in assay [2] is 1.47.

In the case of `O=c1c2cnc3ccccc3c2[nH]n1-c1ccccc1Cl`, in assay [1], the IC50 worked out at 70 nM. For the same molecule, the Ratio in assay [2] amounted to 1.

For `O=C1C2C=Nc3ccccc3C2=NN1c1ccccc1` (stereo not drawn) [CGS-8216], the Ratio in assay [2] worked out at 0.99. Besides, in assay [3], the IC50 stood at 0.13 nM.

`COc1ccccc1-n1[nH]c2c(cnc3ccccc32)c1=O` had an IC50 in assay [1] of 990 nM.

For the molecule `O=c1c2cnc3ccccc3c2[nH]n1-c1cccc(Cl)c1`, the IC50 in assay [1] was found to be 3.9 nM. In addition, the Ratio in assay [2] was 1.7.

In turn, `O=c1c2cnc3ccc(Cl)cc3c2[nH]n1-c1ccccc1Cl` came in with an IC50 in assay [1] of 8 nM. In addition, the Ratio in assay [2] is 1.34.

Regarding `COc1ccc(-n2nc3c4ccccc4[nH]cc-3c2=O)cc1`, the Ratio in assay [2] came to 0.94. In assay [3], this molecule registered an IC50 of 0.38 nM.

On to `COc1ccc2ncc3c(=O)n(-c4ccccc4)[nH]c3c2c1`, for which, in assay [1], the IC50 turned out to be 0.38 nM. The Ratio in assay [2] is 0.91.

`COc1ccc2c(c1)ncc1c(=O)n(-c3ccccc3)[nH]c12` displayed an IC50 in assay [1] of 2.1 nM. The Ratio in assay [2] stood at 0.97.

In the case of `O=C1C2C=Nc3ccccc3C2=NN1c1ccc(Cl)cc1` (stereo not drawn) [CGS-9896], in assay [2], the Ratio amounted to 1.07. The molecule further registered an IC50 in assay [3] of 0.56 nM.

The molecule `O=c1c2cnc3ccc(Cl)cc3c2[nH]n1-c1ccccc1` had an IC50 in assay [1] of 0.24 nM. For the same molecule, in assay [2], the Ratio stood at 1.1.
